Results as given in ChEMBL document CHEMBL1142561, “Prenylflavonoids and phloroglucinol derivatives from hops (Humulus lupulus)” (J Nat Prod, 2005).

Experiments:
RAW264.7 [1] = test: Inhibition of LPS/IFN-gamma-induced NO production in mouse RAW264.7 cells after 16 hrs; assay type: functional, cell-based; conditions: RAW264.7, 16 h
In short: (§1)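 RAW 264.7 macrophages in RPMI 1640 with 10% FBS, 2 mM L-glutamine, penicillin/streptomycin, seeded at 5 × 10⁵ cells/mL. After 1 h, stimulated with LPS (100 ng/mL) plus IFN-γ (100 units/mL) and samples in DMSO (0.2% final) for 16 h at 37 °C. Supernatant nitrite measured by Griess assay at 570 nm against NaNO₂ standards. Inhibition rate taken relative to LPS/IFN-only wells.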

[2] = Cytotoxicity against mouse RAW264.7 cells assessed as cell viability at <10 uM after 16 hrs by MTT assay; assay type: cell-based; conditions: read-out: Activity
In short: (§2)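 RAW 264.7 cells grown in RPMI 1640 with 10% FBS, 2 mM L-glutamine, penicillin/streptomycin. Seeded at 5 × 10⁵ cells/mL in 96-well plates and co-treated with LPS (100 ng/mL), IFN-γ (100 units/mL) and samples in DMSO (0.2% final) for 16 h at 37 °C. MTT (200 μg/mL) added for a further 4 h. Formazan dissolved in DMSO, A540 read, compared with nontreated cells.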

RAW264.7 [3] = test: Cytotoxicity against mouse RAW264.7 cells assessed as cell viability at 20 uM after 16 hrs by MTT assay; assay type: cell-based; conditions: raw264.7, 16 h; in short: as §2
[4] = Cytotoxicity against mouse RAW264.7 cells assessed as cell viability at 200 uM after 16 hrs by MTT assay; assay type: cell-based; conditions: read-out: Activity; in short: as §2
RAW264.7 [5] = test: Inhibition of LPS/IFN-gamma-induced NO production in mouse RAW264.7 cells at non cytotoxic concentration after 16 hrs; assay type: functional; in short: as §1
RAW264.7 [6] = test: Cytotoxicity against mouse RAW264.7 cells after 16 hrs by MTT assay; assay type: cell-based; conditions: raw264.7, 16 h; in short: as §2
[7] = Cytotoxicity against mouse RAW264.7 cells assessed as cell viability at 2 uM after 16 hrs by MTT assay; assay type: cell-based; conditions: read-out: Activity; in short: as §2

Row | SMILES | IC50 (RAW264.7 [1]) [µM] | viability at 16 h [2] [%] | Activity (RAW264.7 [3]) | viability at 16 h, 200 µM [4] [%] | inhibition (INH) (RAW264.7 [5]) [%] | Activity (RAW264.7 [6]) | viability at 16 h, 2 µM [7] [%]
1 | COc1cc(O)c(CC(O)C(C)(C)OC)c(O)c1C(=O)/C=C/c1ccc(O)cc1 (racemic) | 6.5 | > 95 | – | – | – | – | –
2 | COc1cc(O)c(CC=C(C)C)c(O)c1C(=O)CCc1ccc(O)cc1 [DIHYDROXANTHOHUMOL] | 23 | > 95 | Non-toxic | – | – | – | –
3 | CC(C)=CCC1(CC=C(C)C)C(=O)C(O)=C(O)C1=O [HULUPINIC ACID] | > 100 | – | – | > 95 | – | – | –
4 | CC(C)=CCC1=C2OC(C)(C)C=CC2(CC=C(C)C)C(=O)C(C(=O)CC(C)C)=C1O (centres undefined) [LUPULONE A] | 20 | – | – | – | <40 | Toxic | –
5 | CC(C)=CCC1=C2OC(C)(C)C=CC2(CC=C(C)C)C(=O)C(C(=O)C(C)C)=C1O (centres undefined) [LUPULONE B] | 14 | – | – | – | <40 | Toxic | –
6 | CC(C)=CCC1(CC=C(C)C)C(=O)C2=C(OC(C(C)(C)O)C2)C(C(=O)CC(C)C)=C1O (centres undefined) [LUPULONE C] | 63 | – | – | – | <40 | Toxic | –

Further lines, with some results ahead:

Row | IC50 (RAW264.7 [1]) [µM] | SMILES | viability at 16 h [2] [%] | Activity (RAW264.7 [3]) | viability at 16 h, 200 µM [4] [%] | inhibition (INH) (RAW264.7 [5]) [%] | Activity (RAW264.7 [6]) | viability at 16 h, 2 µM [7] [%]
7 | 11 | CC(C)=CCC1=C2OC(C(C)(C)O)CC2(CC=C(C)C)C(=O)C(C(=O)CC(C)C)=C1O (centres undefined) [LUPULONE D] | – | – | – | <40 | Toxic | < 95
8 | 15 | CC(C)=CCC1=C2OC(C(C)(C)O)CC2(CC=C(C)C)C(=O)C(C(=O)C(C)C)=C1O (centres undefined) [LUPULONE E] | – | – | – | <40 | Toxic | < 95
9 | > 100 | CC(C)C(=O)c1c(O)ccc2c1OC(C(C)(C)O)C2 (centres undefined) [LUPULONE F] | – | – | – | – | – | –
10 | 17 | CC(C)=CCC1=C(O)C(C(=O)CC(C)C)=C(O)C(CC=C(C)C)(CC=C(C)C)C1=O [LUPULONE] | – | – | – | <40 | Toxic | –
11 | 5.6 | COc1cc2c(c(O)c1C(=O)/C=C/c1ccc(O)cc1)CC(O)C(C)(C)O2 (centres undefined) [XANTHOHUMOL B] | > 95 | – | – | – | – | –
12 | 9.4 | C=C(C)C(O)Cc1c(O)cc(OC)c(C(=O)/C=C/c2ccc(O)cc2)c1O (centres undefined) [XANTHOHUMOL D] | > 95 | – | – | – | – | –
13 | 8.3 | COc1cc(O)c(CC=C(C)C)c(O)c1C(=O)/C=C/c1ccc(O)cc1 [XANTHOHUMOL] | > 95 | – | – | – | – | –
